{"source": "paper PMC12059896", "about": "(ACS Omega, 2025)", "key": {"PC-3 cells [1]": {"test_system": "PC-3 cells", "details": "PC-3 cells do not express PSA; ref 10 (Bakthavatsalam et al. 2020); cited from earlier work"}, "LNCaP cells": {"test_system": "LNCaP cells", "assay": "XTT cytotoxicity assay in LNCaP cells", "assay_type": "cell-based", "details": "24 h and 72 h, n = 4 (Figures 6, 7)", "summary_of_the_method": "(§1)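 Cells kept in RPMI with 10% FBS and 1% penicillin–streptomycin at 37 °C, 5% CO2. Seeded at 6 × 10^3 (LNCaP) or 3 × 10^3 (PC-3) per well, attached 24 h, then exposed to free drugs or leucine-coupled drugs. At 24 and 72 h, XTT added for 3 h at 37 °C; absorbance read at 450 nm. Controls: 0.05% DMSO and medium alone. Mean ± SD, n = 4.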"}, "PC-3 cells [2]": {"test_system": "PC-3 cells", "assay": "XTT cytotoxicity assay in PC-3 cells", "assay_type": "cell-based", "details": "24 h and 72 h, n = 4 (Figures 6, 7)", "summary_of_the_method": "as §1"}, "[3]": {"details": "cited from earlier work"}}, "data": [{"compound": "Ac-HSSKLQL-PAB-dithiocarbamate", "values": [{"measurement": "cytotoxicity in PC-3 cells", "setting": "PC-3 cells [1]", "value": "demonstrated cytotoxicity in PC-3 cells"}]}, {"compound": "CCc1c2c(nc3ccc(O)cc13)-c1cc3c(c(=O)n1C2)COC(=O)[C@]3(O)CC", "note": "[SN-38, 7-Ethyl-10-hydroxycamptothecin]", "values": [{"measurement": "cytotoxicity of drug compared with its leucine conjugate, LNCaP", "setting": "LNCaP cells", "value": "comparable cytotoxicity"}, {"measurement": "cytotoxicity of drug compared with its leucine conjugate, PC-3", "setting": "PC-3 cells [2]", "value": "comparable cytotoxicity"}, {"measurement": "potency relative to CPT-11 in inducing antitumor activity", "setting": "[3]", "value": "100- to 1000 fold"}]}, {"compound": "CCc1c2c(nc3ccc(O)cc13)-c1cc3c(c(=O)n1C2)COC(=O)C3(CC)OC(=O)C(N)CC(C)C", "note": "(stereo not shown) [L–SN–38, NH2-Leu–SN–38]", "values": [{"measurement": "cytotoxicity of drug compared with its leucine conjugate, LNCaP", "setting": "LNCaP cells", "value": "comparable cytotoxicity"}, {"measurement": "cytotoxicity of drug compared with its leucine conjugate, PC-3", "setting": "PC-3 cells [2]", "value": "comparable cytotoxicity"}]}, {"compound": "COC1C(=O)C2(C)C(OC)CC3OCC3(OC(C)=O)C2C(OC(=O)c2ccccc2)C2(O)CC(OC(=O)C(OC(=O)C(N)CC(C)C)C(NC(=O)OC(C)(C)C)c3ccccc3)C(C)=C1C2(C)C", "note": "[L-cabazitaxel, NH2-Leu-Cabazitaxel]", "values": [{"measurement": "cytotoxicity of drug compared with its leucine conjugate, LNCaP", "setting": "LNCaP cells", "value": "comparable cytotoxicity"}, {"measurement": "cytotoxicity of drug compared with its leucine conjugate, PC-3", "setting": "PC-3 cells [2]", "value": "comparable cytotoxicity"}]}, {"compound": "CO[C@H]1C(=O)[C@]2(C)[C@@H](OC)C[C@H]3OC[C@@]3(OC(C)=O)[C@H]2[C@H](OC(=O)c2ccccc2)[C@]2(O)C[C@H](OC(=O)[C@H](O)[C@@H](NC(=O)OC(C)(C)C)c3ccccc3)C(C)=C1C2(C)C", "note": "[cabazitaxel]", "values": [{"measurement": "cytotoxicity of drug compared with its leucine conjugate, LNCaP", "setting": "LNCaP cells", "value": "comparable cytotoxicity"}, {"measurement": "cytotoxicity of drug compared with its leucine conjugate, PC-3", "setting": "PC-3 cells [2]", "value": "comparable cytotoxicity"}]}]}
